Calls of active or inactive are those of the source. No cut-off for these calls is given here.
Tests used:
HT-29 = assay: Growth inhibition of human HT-29 cells at 10 uM incubated for 24 hrs by MTT assay relative to control; assay type: functional; conditions: read-out: GI
Summary of the method: (§1)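 Cells seeded at 1 × 10^4 per well, cultured overnight, then exposed to 10 μM compound or DMSO (negative control) for 24 h. After a PBS wash, MTT (2 mg/ml) was added for 4 h at 37°C and formazan dissolved in DMSO. OD read at 570 nm. Growth inhibition = 1 − (OD treated/OD control); at least three independent experiments.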

Histone deacetylase 3 = Histone deacetylase 3 (Homo sapiens, UniProt O15379); assay: Inhibition of human full-length recombinant HDAC3 preincubated for 5 mins followed by HDAC substrate addition and further incubated for 45 mins by fluorescence microplate reader assay
Focal adhesion kinase 1 [1] = target: T1, Focal adhesion kinase 1 (Homo sapiens, UniProt Q05397); assay: Inhibition of FAK (unknown origin) by FRET-based Z'-Lyte assay
Summary of the method: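 Recombinant FAK kinase activity measured with the FRET-based Z'-LYTE format; the same platform was used for a kinase panel (FAK, FLT, FRK, IGF-1R, BTK). IC50 values determined.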
Target sequence in this assay (Q05397 whole entry): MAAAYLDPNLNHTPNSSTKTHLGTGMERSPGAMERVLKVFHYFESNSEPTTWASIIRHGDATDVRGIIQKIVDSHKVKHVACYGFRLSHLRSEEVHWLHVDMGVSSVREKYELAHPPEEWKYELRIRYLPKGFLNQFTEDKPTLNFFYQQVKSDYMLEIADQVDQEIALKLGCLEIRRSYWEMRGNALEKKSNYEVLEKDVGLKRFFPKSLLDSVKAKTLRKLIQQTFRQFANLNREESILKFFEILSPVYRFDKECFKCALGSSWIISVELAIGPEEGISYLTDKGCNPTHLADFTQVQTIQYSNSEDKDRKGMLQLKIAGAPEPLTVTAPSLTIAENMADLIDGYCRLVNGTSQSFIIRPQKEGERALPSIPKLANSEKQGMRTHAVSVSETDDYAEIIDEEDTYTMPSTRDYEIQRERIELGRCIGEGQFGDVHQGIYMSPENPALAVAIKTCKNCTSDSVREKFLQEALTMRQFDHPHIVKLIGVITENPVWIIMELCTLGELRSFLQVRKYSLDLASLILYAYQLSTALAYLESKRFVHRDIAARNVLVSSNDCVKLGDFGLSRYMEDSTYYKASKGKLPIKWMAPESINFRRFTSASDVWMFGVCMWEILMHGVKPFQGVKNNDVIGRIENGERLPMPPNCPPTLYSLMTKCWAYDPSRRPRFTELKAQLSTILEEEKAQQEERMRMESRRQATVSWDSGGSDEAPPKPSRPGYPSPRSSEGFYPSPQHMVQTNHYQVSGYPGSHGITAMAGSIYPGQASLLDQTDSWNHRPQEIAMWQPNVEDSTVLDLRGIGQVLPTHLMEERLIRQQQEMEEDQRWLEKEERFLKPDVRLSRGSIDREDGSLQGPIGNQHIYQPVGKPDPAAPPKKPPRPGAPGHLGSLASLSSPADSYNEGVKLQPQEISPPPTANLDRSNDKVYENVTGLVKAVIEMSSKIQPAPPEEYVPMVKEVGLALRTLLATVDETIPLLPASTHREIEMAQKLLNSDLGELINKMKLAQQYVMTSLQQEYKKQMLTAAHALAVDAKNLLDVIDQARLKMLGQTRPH

[2] = target: T2, Protein deacetylase HDAC6 (Homo sapiens, UniProt Q9UBN7); assay: Inhibition of human full-length recombinant HDAC6 preincubated for 5 mins followed by HDAC substrate addition and further incubated for 45 mins by fluorescence microplate reader assay
T2 sequence (Q9UBN7 whole entry): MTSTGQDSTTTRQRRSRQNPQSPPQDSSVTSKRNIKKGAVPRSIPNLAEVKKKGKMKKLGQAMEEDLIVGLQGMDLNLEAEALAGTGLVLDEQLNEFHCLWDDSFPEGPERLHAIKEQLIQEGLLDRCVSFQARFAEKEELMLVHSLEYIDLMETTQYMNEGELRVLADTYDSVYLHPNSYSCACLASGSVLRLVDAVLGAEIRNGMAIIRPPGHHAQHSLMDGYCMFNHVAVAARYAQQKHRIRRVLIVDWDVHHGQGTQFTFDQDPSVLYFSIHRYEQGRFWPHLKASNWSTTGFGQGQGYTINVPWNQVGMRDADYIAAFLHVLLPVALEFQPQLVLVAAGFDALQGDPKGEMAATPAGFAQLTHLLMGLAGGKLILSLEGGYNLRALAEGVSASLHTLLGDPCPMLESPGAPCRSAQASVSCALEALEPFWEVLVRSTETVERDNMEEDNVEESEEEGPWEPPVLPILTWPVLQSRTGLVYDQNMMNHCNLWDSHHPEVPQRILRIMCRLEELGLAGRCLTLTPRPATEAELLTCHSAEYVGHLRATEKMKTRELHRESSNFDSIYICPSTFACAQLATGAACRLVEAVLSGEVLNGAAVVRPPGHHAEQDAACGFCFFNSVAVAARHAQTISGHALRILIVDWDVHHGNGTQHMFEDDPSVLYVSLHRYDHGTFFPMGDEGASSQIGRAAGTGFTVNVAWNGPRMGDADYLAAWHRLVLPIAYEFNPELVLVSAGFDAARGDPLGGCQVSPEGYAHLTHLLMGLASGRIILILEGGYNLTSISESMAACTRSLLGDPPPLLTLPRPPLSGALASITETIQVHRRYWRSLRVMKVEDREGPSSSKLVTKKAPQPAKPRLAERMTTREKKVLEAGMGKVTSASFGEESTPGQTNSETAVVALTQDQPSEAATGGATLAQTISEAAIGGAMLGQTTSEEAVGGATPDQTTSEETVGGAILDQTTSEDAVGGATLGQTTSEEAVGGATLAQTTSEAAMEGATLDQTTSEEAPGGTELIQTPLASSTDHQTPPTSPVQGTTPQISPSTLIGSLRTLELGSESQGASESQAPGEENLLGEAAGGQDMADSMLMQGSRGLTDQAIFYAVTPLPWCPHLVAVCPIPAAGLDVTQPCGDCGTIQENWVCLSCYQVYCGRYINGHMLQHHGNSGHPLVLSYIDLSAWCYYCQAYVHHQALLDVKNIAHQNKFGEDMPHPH

Histone deacetylase 2 [3] = target: T3, Histone deacetylase 2 (Homo sapiens, UniProt Q92769); assay: Inhibition of HDAC2 in human A498 cells assessed as reduction in HDAC2 expression pretreated for 12 weeks followed by treatment for last 24 hrs by Western blot analysis; assay type: cell-based; conditions: time 85.0 day
A498 [4] = assay: Growth inhibition of human A498 cells at 10 uM incubated for 24 hrs by MTT assay relative to control; assay type: functional; conditions: read-out: GI; summary of the method: as §1
CAKI-1 [5] = assay: Growth inhibition of human CAKI-1 cells at 10 uM incubated for 24 hrs by MTT assay relative to control; assay type: functional; conditions: read-out: GI; summary of the method: as §1
A498 [6] = assay: Induction of cell cycle arrest in human A498 cells assessed as accumulation at G2/M phase incubated for 24 hrs by propidium iodide based flow cytometry analysis (reference value: 18 %); assay type: functional
Summary of the method: (§2)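 Cells at 1 × 10^5/mL treated with 0.75 or 1.5 μM compound or DMSO (negative control) for 24 h, harvested and washed in PBS. Fixed by dropwise ice-cold 80% ethanol with vortexing, held overnight, washed twice, PI-stained 20 min in the dark. Phase distribution read by flow cytometry.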

A498 [7] = assay: Induction of apoptosis in human A498 cells assessed as activation of caspase-9 measured after 24 hrs by ELISA relative to control; assay type: functional
HCT-116 = assay: Growth inhibition of human HCT-116 cells at 10 uM incubated for 24 hrs by MTT assay relative to control; assay type: functional; conditions: read-out: GI; summary of the method: as §1
[8] = target: Signal transducer and activator of transcription 3 (Homo sapiens) (UniProt P40763); assay: Inhibition of STAT3 activation in human A498 cells measured after 24 hrs by Western blot analysis; assay type: cell-based
K562 = assay: Growth inhibition of human K562 cells at 10 uM incubated for 24 hrs by MTT assay relative to control; assay type: functional; conditions: read-out: GI; summary of the method: as §1
CAKI-1 [9] = assay: Induction of cell cycle arrest in human CAKI-1 cells assessed as decrease in cell population at G1 phase at 1.5 uM incubated for 24 hrs by propidium iodide based flow cytometry analysis; assay type: functional; summary of the method: as §2
Focal adhesion kinase 1 [10] = target: T1, Focal adhesion kinase 1; assay: Inhibition of FAK in human A498 cells assessed as reduction in FAK phosphorylation by Western blot analysis; assay type: cell-based
Summary of the method: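 40 μg protein (Bradford) resolved by SDS-PAGE, transferred to PVDF, blocked 1 h in milk or BSA. Primary antibody overnight, HRP secondary 1 h, ECL detection; β-actin as loading control.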
Target sequence in this assay (Q05397 2-1052 limits assumed): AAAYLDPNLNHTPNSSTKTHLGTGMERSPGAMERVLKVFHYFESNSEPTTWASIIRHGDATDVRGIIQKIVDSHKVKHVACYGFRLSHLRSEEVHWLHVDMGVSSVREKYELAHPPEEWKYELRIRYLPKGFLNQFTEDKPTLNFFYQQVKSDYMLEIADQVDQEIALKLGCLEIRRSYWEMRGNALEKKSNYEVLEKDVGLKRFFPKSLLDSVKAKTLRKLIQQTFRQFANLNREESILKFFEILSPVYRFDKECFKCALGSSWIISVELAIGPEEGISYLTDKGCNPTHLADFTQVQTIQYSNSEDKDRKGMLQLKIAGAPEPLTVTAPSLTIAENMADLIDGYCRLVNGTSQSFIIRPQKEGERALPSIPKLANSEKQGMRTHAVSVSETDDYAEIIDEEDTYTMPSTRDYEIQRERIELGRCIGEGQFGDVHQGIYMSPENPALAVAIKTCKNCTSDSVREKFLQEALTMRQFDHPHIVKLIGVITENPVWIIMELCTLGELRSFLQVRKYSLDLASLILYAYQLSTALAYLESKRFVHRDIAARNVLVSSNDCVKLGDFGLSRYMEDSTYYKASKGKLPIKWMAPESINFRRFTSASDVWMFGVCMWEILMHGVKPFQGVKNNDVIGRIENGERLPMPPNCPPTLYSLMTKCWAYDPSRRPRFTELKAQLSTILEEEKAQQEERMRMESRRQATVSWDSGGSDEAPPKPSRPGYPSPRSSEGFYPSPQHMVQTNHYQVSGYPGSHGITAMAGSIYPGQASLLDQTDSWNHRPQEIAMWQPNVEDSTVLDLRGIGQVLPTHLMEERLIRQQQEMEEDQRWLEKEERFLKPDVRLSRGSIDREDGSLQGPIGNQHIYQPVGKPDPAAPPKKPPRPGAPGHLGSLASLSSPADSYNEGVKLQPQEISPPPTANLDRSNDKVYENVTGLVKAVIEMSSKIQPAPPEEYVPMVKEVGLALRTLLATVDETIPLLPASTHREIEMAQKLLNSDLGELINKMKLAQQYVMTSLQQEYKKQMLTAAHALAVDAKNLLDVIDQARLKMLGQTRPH

Histone deacetylase 2 [11] = target: T3, Histone deacetylase 2; assay: Inhibition of human full-length recombinant HDAC2 preincubated for 5 mins followed by HDAC substrate addition and further incubated for 45 mins by fluorescence microplate reader assay
KG-1 = assay: Growth inhibition of human KG-1 cells at 10 uM incubated for 24 hrs by MTT assay relative to control; assay type: functional; conditions: KG-1, 24 h; summary of the method: as §1
Focal adhesion kinase 1 [12] = target: T1, Focal adhesion kinase 1; assay: Inhibition of FAK in human A498 cells assessed as reduction in FAK phosphorylation pretreated for 12 weeks followed by treatment for last 24 hrs by Western blot analysis; assay type: cell-based; conditions: time 85.0 day
Target sequence in this assay (Q05397 2-1052 limits assumed): as above

A498 [13] = assay: Antiproliferative activity against human A498 cells assessed as cell growth inhibition incubated for 24 hrs by MTT assay; assay type: functional, cell-based; conditions: A498, 24 h
CAKI-1 [14] = assay: Induction of cell cycle arrest in human CAKI-1 cells assessed as accumulation at G2/M phase incubated for 24 hrs by propidium iodide based flow cytometry analysis (reference value: 5.5 %); assay type: functional; summary of the method: as §2

T3 sequence (Q92769 whole entry): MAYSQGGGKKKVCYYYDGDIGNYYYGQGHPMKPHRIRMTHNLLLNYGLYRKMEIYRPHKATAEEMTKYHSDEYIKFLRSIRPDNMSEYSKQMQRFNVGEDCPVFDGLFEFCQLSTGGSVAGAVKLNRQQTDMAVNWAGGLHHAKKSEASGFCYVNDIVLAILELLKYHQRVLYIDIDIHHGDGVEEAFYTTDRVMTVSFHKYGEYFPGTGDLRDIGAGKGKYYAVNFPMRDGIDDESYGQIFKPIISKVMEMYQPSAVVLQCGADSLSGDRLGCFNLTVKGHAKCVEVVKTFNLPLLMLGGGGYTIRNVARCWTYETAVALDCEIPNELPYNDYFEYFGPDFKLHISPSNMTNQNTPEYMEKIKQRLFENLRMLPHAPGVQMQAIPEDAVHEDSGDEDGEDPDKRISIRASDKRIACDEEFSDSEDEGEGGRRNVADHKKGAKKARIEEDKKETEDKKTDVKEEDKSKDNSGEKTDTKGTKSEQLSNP
Histone deacetylase 3, sequence (O15379 whole entry): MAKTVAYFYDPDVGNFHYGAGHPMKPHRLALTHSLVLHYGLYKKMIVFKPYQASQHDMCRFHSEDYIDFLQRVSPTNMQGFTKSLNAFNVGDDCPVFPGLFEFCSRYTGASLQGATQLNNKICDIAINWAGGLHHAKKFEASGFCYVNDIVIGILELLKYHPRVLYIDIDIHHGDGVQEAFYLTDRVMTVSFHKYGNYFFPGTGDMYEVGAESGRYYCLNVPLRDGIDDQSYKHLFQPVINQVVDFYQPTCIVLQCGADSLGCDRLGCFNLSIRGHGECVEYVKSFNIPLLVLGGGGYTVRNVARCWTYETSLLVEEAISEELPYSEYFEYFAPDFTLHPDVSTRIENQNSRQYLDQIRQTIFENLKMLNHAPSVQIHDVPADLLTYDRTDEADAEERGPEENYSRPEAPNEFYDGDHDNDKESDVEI
Signal transducer and activator of transcription 3 (Homo sapiens), sequence (P40763 whole entry): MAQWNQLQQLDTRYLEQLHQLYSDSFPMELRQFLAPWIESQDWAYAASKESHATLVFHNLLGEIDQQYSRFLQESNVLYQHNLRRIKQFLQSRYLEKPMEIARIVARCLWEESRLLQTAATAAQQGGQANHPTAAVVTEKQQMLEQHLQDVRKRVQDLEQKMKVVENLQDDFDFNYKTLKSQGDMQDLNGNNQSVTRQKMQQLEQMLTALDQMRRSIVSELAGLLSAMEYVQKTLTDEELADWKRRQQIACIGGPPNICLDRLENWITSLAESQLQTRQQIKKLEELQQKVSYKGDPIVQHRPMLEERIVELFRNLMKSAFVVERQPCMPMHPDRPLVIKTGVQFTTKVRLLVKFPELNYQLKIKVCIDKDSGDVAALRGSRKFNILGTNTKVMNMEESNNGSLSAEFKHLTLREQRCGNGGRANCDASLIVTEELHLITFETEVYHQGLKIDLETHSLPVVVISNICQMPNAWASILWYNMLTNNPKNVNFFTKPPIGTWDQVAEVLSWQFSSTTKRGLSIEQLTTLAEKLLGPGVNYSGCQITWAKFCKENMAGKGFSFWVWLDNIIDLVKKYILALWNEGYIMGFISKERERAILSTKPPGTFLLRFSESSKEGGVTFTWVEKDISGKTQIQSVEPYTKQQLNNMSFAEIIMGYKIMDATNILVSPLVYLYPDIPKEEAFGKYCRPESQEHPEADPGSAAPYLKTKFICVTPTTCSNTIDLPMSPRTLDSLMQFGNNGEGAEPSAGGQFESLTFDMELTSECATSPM

Question: What does the source list for Cn1c(SCCCCCC(=O)NO)nnc1-c1ccncc1?
Answer: inhibition of growth at 10 µM (HT-29): 68.3%; IC50 (Histone deacetylase 3): 3410 nM; IC50 (Focal adhesion kinase 1 [1]): 12.6 nM; IC50 [2]: 13900 nM; inhibition (Histone deacetylase 2 [3]): Active; inhibition of growth at 10 µM (A498 [4]): 99.8%; inhibition of growth at 10 µM (CAKI-1 [5]): 98.1%; Activity (A498 [6]): 65%; fold change (FC) (A498 [7]): 6; inhibition of growth at 10 µM (HCT-116): 60.1%; inhibition [8]: Active; inhibition of growth at 10 µM (K562): 40.1%; Activity (CAKI-1 [9]): Active; inhibition (Focal adhesion kinase 1 [10]): Active; IC50 (Histone deacetylase 2 [11]): 90 nM; inhibition in vitro at 10 µM (KG-1): 84.2%; inhibition (Focal adhesion kinase 1 [12]): Active; IC50 (A498 [13]): 950 nM; Activity (CAKI-1 [14]): 35%
